# Assay outcomes as filed in PubChem BioAssay.
# Many of the other results were omitted from the sample, so hits are more common in it than they were.
# NOD2 RIPK2 PPI: inhibitors of human NOD2-RIPK2 interaction | CHO BLA complementation NOD2-RIPK2, CCF4 ratio | inhibition, % at 4.98 µM | hit rate 0.38% among 360,000; in the data active = inhibition above about 21%
# TLR4-MyD88 BLA: blocks binding of human TLR4 to MyD88 | AID 861 | hit rate 0.18% among 200,000 | O00206+Q99836 | HeLa CL3-4 TLR4/MyD88 BLA complementation, FRET ratio | inhibition, % at 8.4 µM; in the data active = inhibition above about 25%
# XBP1 UPR activ: adaptive UPR (XBP1) activation. CHO-XBP1 luciferase reporter, IRE1-XBP1 UPR activation, luminescence; percent of tunicamycin response, DMSO as zero. hit rate 0.33% among 330,000. activation, % at 20 µM. AID 463104;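 active = versus positive control, 20 µM dose yields 30% or more activation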
#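 Material: CHO-XBP1 cells stably carrying IRE1-XBP1-driven luciferase reporter | Medium: F12 with 10% serum | Compound dosing: 20 µM single concentration, DMSO 1% | Incubation: Overnight seeding at 37 °C, 6 h compound treatment at 37 °C | Detection: Steady-Glo luminescence read | Read-out basis: % activation of reporter signal versus tunicamycin and DMSO controls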
# TLR9-MyD88 inh: blocks human TLR9 binding to MyD88; Q9NR96+Q99836; CHO BLA complementation TLR9-MyD88, CCF4 FRET ratio; inhibition, % at 4.98 µM; hit rate 0.21% among 340,000; AID 504734;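 active = inhibition above the mean over all tested compounds plus 3 SD, cut at about 21% in these data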
# CHOP inhibitor: inhibitors of CHOP induction in ER stress response; hit rate 3.8% among 220,000; inhibition, % at 10 µM; CHO-K1 CHOP-promoter luciferase, tunicamycin-induced, 15-18 h; AID 2732;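 active = compounds that reduced the stress-induced luciferase reporter signal by more than about 70% of percent inhibition, limit read from the data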
# CHOP UPR activ: activators of apoptotic arm of unfolded protein response (CHOP). CHO-CHOP luciferase reporter, UPR activation, luminescence; percent of tunicamycin response over DMSO baseline. activation, % at 10 µM. hit rate 0.34% among 330,000. AID 449763;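 active = at 10 µM dose, activation of 40% or more, normalized to positive control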
#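 Evaluation: % reporter activation, DMSO baseline versus tunicamycin full activation; System: CHO-CHOP luciferase reporter cell line; Input: 500 cells/well; Incubation: 6 h compound treatment, 37 °C; Measured by: Steady-Glo luciferase luminescence; Dosing: one dose, 10 µM in 0.5% DMSO; Buffer or medium: F12 medium, 10% FBS; Benchmarks: positive tunicamycin 10 µg/mL, negative DMSO alone.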
# UPR CHOP confirm: apoptotic UPR (CHOP) activation, confirmed. activation, % at 10 µM. hit rate 64% among 1,000. shares compounds with CHOP UPR activ. CHO-CHOP cells, CHOP-luciferase reporter luminescence; percent of tunicamycin response, DMSO as zero; in the data active = activation above about 33%
# Numbers stand for hits; 0 = inactive; - = not tested or not shown.
SMILES,NOD2 RIPK2 PPI,TLR4-MyD88 BLA,XBP1 UPR activ,TLR9-MyD88 inh,CHOP inhibitor,CHOP UPR activ,UPR CHOP confirm
CSc1nnc(NC(=O)c2nc(S(=O)(=O)Cc3ccccc3F)ncc2Cl)s1,0,-,0,0,-,44,77
COc1ccc(NC(=O)CN(C)C(=O)CCCSc2nc3ccccc3[nH]2)cc1,0,-,0,0,-,0,-
Oc1c(C(c2ccccc2Cl)N2CCCC2)ccc2cccnc12 (centres undefined),0,0,0,0,102,106,132
COC1=CC(=O)OC(c2cccc(C#N)c2)C1 (centres undefined),0,-,-,-,-,-,-
COc1ccc(C(=O)C(CN2CCCC2)c2ccccc2)cc1 (centres undefined),0,0,0,0,0,65.6,38.5
COc1cc(-c2ccc(N3C(c4ccsc4)=Cc4ccccc4C3CC(C)=O)cc2)cc(OC)c1OC (centres undefined),0,-,-,-,-,-,-
O=C(CSc1nnc(-c2ccccc2F)o1)NC(=O)Cc1ccccc1,0,-,0,0,-,0,-
CCCCCCCCCn1c2c(c(=N)c3c1CCC3)CCC2,0,0,0,0,-,57,43
Cc1c(C=Nc2ccc(S(=O)(=O)CCO)cc2)c(O)[nH]c(=O)c1C#N,0,-,0,0,-,0,-
S=C(Nc1ccccc1)Nc1nccs1,0,-,0,0,0,103.8,59.5
Cc1ccc(N=C2C(=S)N(c3ccc(C)cc3)C(=N)N2/N=C/c2ccc(Cl)cc2)cc1,0,0,0,0,0,57,0
C=C(C(=O)c1ccccc1)C(C(=C)C(=O)c1ccccc1)c1ccc(OC)cc1,0,-,0,0,0,61.7,64.9
COc1cccc2sc(Nc3nc(-c4ccccn4)cs3)nc12,0,0,0,0,-,624,425
O=C(N/N=C(\c1ccccc1)c1ccccn1)c1cccc([N+](=O)[O-])c1,0,0,0,0,0,136.0,319.0
CCCCNC1C(CC)C(CCC)C(C#N)(C#N)C1(C#N)C#N (centres undefined),0,0,0,0,0,74.3,33.6
CC1CCN(C(=S)NC(=O)c2cccs2)CC1,0,0,0,0,0,0,-
O=C1/C(=C/c2ccccc2[N+](=O)[O-])COc2ccccc21,0,0,0,0,95,173,85
CCN1C[C@@H]2[C@@H]3C(=O)N(Cc4ccccc4)C(=O)[C@@H]3[C@](CC)(C1=O)N2C(=O)c1ccc(C(F)(F)F)cc1,0,-,0,0,-,0,-
COc1ccc(C(C[N+](=O)[O-])c2c(C)[nH]n(-c3ccccc3)c2=O)cc1 (centres undefined),0,-,0,0,-,89,0
CC1(C)C2CCC1(CS(=O)(=O)N1CCC(C(=O)O)CC1)C(=O)C2 (centres undefined),0,-,0,0,0,0,-
O=C(CCc1ccc(O)c(O)c1)N/N=C/c1ccc2c(c1)OCO2,0,-,34,0,-,49,0
CCN(CC)c1ccc(/C=C2\C(=O)N(c3nnc(C)c(=O)[nH]3)N=C2C)cc1,0,-,0,0,0,221.4,832.2
CC1CCCCN1C(=O)CSc1nnc2c(n1)[nH]c1ccc(F)cc12 (centres undefined),0,-,0,0,-,0,-
Brc1ccccc1CN1CCN(Cc2c[nH]c3ccccc23)CC1,-,-,0,-,-,41,153
c1ccc(-c2nnc3ccc(N4CCCC4)nn23)cc1,0,0,0,0,0,0,-
SMILES,NOD2 RIPK2 PPI,TLR4-MyD88 BLA,XBP1 UPR activ,TLR9-MyD88 inh,CHOP inhibitor,CHOP UPR activ,UPR CHOP confirm
COc1ccc(CNC(=O)C2CCN(S(=O)(=O)c3cccc4nonc34)CC2)cc1,0,-,0,0,-,0,-
Cc1ccc(-c2nn(-c3ccccc3)cc2NC(=O)CCl)cc1,0,0,0,0,104.5,81.6,0
COc1ccc(N=C2S/C(=C\c3ccc(N4CCOCC4)o3)C(=O)N2CCc2c[nH]c3ccccc23)cc1,32.8,0,0,0,0,138.6,72.5
Oc1[nH]c2ccc(Br)cc2c1N=NC(=S)N1CCOCC1,0,-,0,0,0,168,102
COC(=O)c1ccc(-n2c(C)cc(C(=O)CSc3cccc[n+]3[O-])c2C)cc1,0,0,0,0,0,0,-
COC(=O)C[C@H]1CC[C@@H](NC(=O)C2CC2)[C@@H](CO)O1,0,-,-,-,-,-,-
Oc1[nH]c2ccccc2c1N=NC(=S)N1CCOCC1,0,-,0,0,0,254,229
CN1CCc2c(cc(O)c(O)c2Cl)C(c2cccc(Cl)c2)C1 (centres undefined),-,-,-,-,0,-,-
CCOC(=O)N1CCN(S(=O)(=O)c2ccc(C(=O)Nc3nnc(C4CC4)o3)cc2)CC1,0,0,0,0,0,0,-
CC(C)CCNC(=O)c1ccc2c(SCC(=O)O)c3c(nc2c1)CCCC3,0,0,0,0,0,44,0
CCN1CSC(=S)N(Cc2ccccc2)C1,0,-,0,0,-,86,91
Cc1ccc(NS(=O)(=O)c2ccc(NC(=O)C3CC3)cc2)c(C)c1,0,-,0,0,-,0,-
COc1ccc2c(c1)C(CC(C)=O)N(c1ccc(-c3cccs3)cc1)C(c1ccsc1)=C2 (centres undefined),0,-,-,-,-,-,-
O=C(N/N=C/c1cccc2cccnc12)c1ccccc1O,0,-,0,0,0,347.0,559.3
CC1(C)CC(=O)C2=C(C1)N=c1s/c(=C/c3ccc(F)c(F)c3)c(=O)n1C2c1ccc(F)cc1 (centres undefined),0,0,0,0,0,40.2,0
CCNC(=S)N1CCN(C(=O)C(Cc2ccccc2)NC(C)=O)CC1 (centres undefined),0,0,0,0,0,52.3,0
N[C@H](CCC(=O)NCS(=O)(=O)O)C(=O)O,-,-,-,-,0,-,-
Nc1c(C(=O)N/N=C/c2ccc(Cl)cc2)cnn1-c1ccccc1,0,-,0,0,0,0,-
COc1ccccc1N1C(=O)C=C(Sc2nc(C)cc(C)n2)C1=O,0,-,0,-,0,62,56
O=C(c1ccc(Cl)cc1)C(CN1CCCC1)c1ccccc1 (centres undefined),0,-,0,0,-,150.9,169.7
C=C(C)C1CC=C(C)/C(=N/NC(=O)COc2cccc(C)c2)C1 (centres undefined),0,0,0,0,0,0,-
O=Cc1ccc(O)c2ncccc12,0,-,0,0,0,86,89
COC(=O)Oc1ccc(/C=C/C(=O)OC(C)C)cc1OC(=O)OC,0,0,0,0,0,131,61
CC1(C(=O)Nc2ccc3c(c2)OCO3)CCN1C(=O)CCc1ccc(Cl)cc1Cl (centres undefined),0,-,-,-,-,-,-
Fc1ccc(NC(=S)Nc2nccs2)cc1,0,0,0,0,0,75.2,80.3
CCCNC(=O)c1ccc2c(=O)c(O)c(-c3ccc(F)cc3)[nH]c2c1,0,-,0,0,0,0,-
Cc1[nH]c2ccccc2c1/C=N/Nc1nc2ccccc2[nH]1,0,-,0,-,0,87,0
CC(C)Cc1cc(C(=O)Nc2sc3c(c2C#N)CCC3)no1,0,0,0,0,0,0,-
CC(=O)n1cc(C(C[N+](=O)[O-])SCCN)c2ccccc21 (centres undefined),0,0,0,0,0,138,0
